Test system: U2OS
Assay: Multiplex assay against U2OS
Assay type: toxicity, cell-based
Conditions: human
In short: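 Compound was added to live cells that had been stained at seeding with Hoechst33342, BioTracker Green Microtubule Cytoskeleton Dye, MitoTracker Red and Annexin V Alexa Fluor 680, and imaging followed on a CQ1 microscope at 37°C and 5% CO2. CellPathfinder machine-learning gating divided cells into Hoechst high-intensity objects or normal cells, normal cells into healthy, pyknosed or fragmented nuclei, and pyknosed cells into mitotic or apoptotic. Tubulin, mitochondrial-mass and membrane-permeability phenotypes are per cents of healthy-nucleus cells.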

[1] = 12 h, 1 µM, compound concentration 1 uM, replicate 1
[2] = 12 h, 1 µM, compound concentration 1 uM, replicate 2
[3] = 12 h, 10 µM, compound concentration 10 uM, replicate 1
[4] = 12 h, 10 µM, compound concentration 10 uM, replicate 2
[5] = 24 h, 1 µM, compound concentration 1 uM, replicate 1
[6] = 24 h, 1 µM, compound concentration 1 uM, replicate 2
[7] = 24 h, 10 µM, compound concentration 10 uM, replicate 1
[8] = 24 h, 10 µM, compound concentration 10 uM, replicate 2
[9] = 48 h, 1 µM, compound concentration 1 uM, replicate 1
[10] = 48 h, 1 µM, compound concentration 1 uM, replicate 2
[11] = 48 h, 10 µM, compound concentration 10 uM, replicate 1
[12] = 48 h, 10 µM, compound concentration 10 uM, replicate 2

Cc1cc(C)c(S(=O)(=O)N(Cc2ccc(-c3cccc(S(C)(=O)=O)c3)cc2)Cc2ccc(C(F)(F)F)o2)c(C)c1 was tested, and the “Population Apoptotic (%)” value [1] was 50%, the “Population Fragmented Nuclei (%)” value [1] was 9% and the “Population Healthy Nuclei (%)” value [1] was 84%. For the same compound, the “Population Hoechst High Intensity Objects (%)” value [1] was 7%, the “Population Membrane Permeable-Phenotype (%)” value [1] was 4% and the “Population Mitochondria Different-Phenotype (%)” value [1] was 18%. For the same compound, the “Population Mitotic Cells (%)” value [1] was 50%, the “Population Normal (%)” value [1] was 92% and the “Population Pyknosed Nuclei (%)” value [1] was 6%. The “Population Tubulin-Different-Phenotype (%)” value [1] was 12%, the “Total Cell Count” value [1] was 77 and the “Population Apoptotic (%)” value [2] was 66%. For the same compound, the “Population Fragmented Nuclei (%)” value [2] was 15%, the “Population Healthy Nuclei (%)” value [2] was 80% and the “Population Hoechst High Intensity Objects (%)” value [2] was 6%. For the same compound, the “Population Membrane Permeable-Phenotype (%)” value [2] was 3%, the “Population Mitochondria Different-Phenotype (%)” value [2] was 21% and the “Population Mitotic Cells (%)” value [2] was 33%. The “Population Normal (%)” value [2] was 93%, the “Population Pyknosed Nuclei (%)” value [2] was 3% and the “Population Tubulin-Different-Phenotype (%)” value [2] was 27%. For the same compound, the “Total Cell Count” value [2] was 72, the “Population Apoptotic (%)” value [3] was 31% and the “Population Fragmented Nuclei (%)” value [3] was 8%. For the same compound, the “Population Healthy Nuclei (%)” value [3] was 81%, the “Population Hoechst High Intensity Objects (%)” value [3] was 5% and the “Population Membrane Permeable-Phenotype (%)” value [3] was 58%. The “Population Mitochondria Different-Phenotype (%)” value [3] was 27%, the “Population Mitotic Cells (%)” value [3] was 68% and the “Population Normal (%)” value [3] was 94%. The “Population Pyknosed Nuclei (%)” value [3] was 10%, the “Population Tubulin-Different-Phenotype (%)” value [3] was 85% and the “Total Cell Count” value [3] was 104. For the same compound, the “Population Apoptotic (%)” value [4] was 0%, the “Population Fragmented Nuclei (%)” value [4] was 14% and the “Population Healthy Nuclei (%)” value [4] was 77%. For the same compound, the “Population Hoechst High Intensity Objects (%)” value [4] was 22%, the “Population Membrane Permeable-Phenotype (%)” value [4] was 3% and the “Population Mitochondria Different-Phenotype (%)” value [4] was 3%. The “Population Mitotic Cells (%)” value [4] was 100%, the “Population Normal (%)” value [4] was 77% and the “Population Pyknosed Nuclei (%)” value [4] was 8%. The “Population Tubulin-Different-Phenotype (%)” value [4] was 11%, the “Total Cell Count” value [4] was 81 and the “Population Apoptotic (%)” value [5] was 40%. The “Population Fragmented Nuclei (%)” value [5] was 10%, the “Population Healthy Nuclei (%)” value [5] was 82% and the “Population Hoechst High Intensity Objects (%)” value [5] was 3%. For the same compound, the “Population Membrane Permeable-Phenotype (%)” value [5] was 3%, the “Population Mitochondria Different-Phenotype (%)” value [5] was 13% and the “Population Mitotic Cells (%)” value [5] was 60%. For the same compound, the “Population Normal (%)” value [5] was 96%, the “Population Pyknosed Nuclei (%)” value [5] was 7% and the “Population Tubulin-Different-Phenotype (%)” value [5] was 9%. The “Total Cell Count” value [5] was 89, the “Population Apoptotic (%)” value [6] was 0% and the “Population Fragmented Nuclei (%)” value [6] was 14%. The “Population Healthy Nuclei (%)” value [6] was 80%, the “Population Hoechst High Intensity Objects (%)” value [6] was 1% and the “Population Membrane Permeable-Phenotype (%)” value [6] was 5%. For the same compound, the “Population Mitochondria Different-Phenotype (%)” value [6] was 18%, the “Population Mitotic Cells (%)” value [6] was 100% and the “Population Normal (%)” value [6] was 98%. For the same compound, the “Population Pyknosed Nuclei (%)” value [6] was 5%, the “Population Tubulin-Different-Phenotype (%)” value [6] was 32% and the “Total Cell Count” value [6] was 86. For the same compound, the “Population Apoptotic (%)” value [7] was 41%, the “Population Fragmented Nuclei (%)” value [7] was 11% and the “Population Healthy Nuclei (%)” value [7] was 71%. For the same compound, the “Population Hoechst High Intensity Objects (%)” value [7] was 6%, the “Population Membrane Permeable-Phenotype (%)” value [7] was 47% and the “Population Mitochondria Different-Phenotype (%)” value [7] was 32%. The “Population Mitotic Cells (%)” value [7] was 58%, the “Population Normal (%)” value [7] was 93% and the “Population Pyknosed Nuclei (%)” value [7] was 17%. The “Population Tubulin-Different-Phenotype (%)” value [7] was 87%, the “Total Cell Count” value [7] was 133 and the “Population Apoptotic (%)” value [8] was 14%. The “Population Fragmented Nuclei (%)” value [8] was 15%, the “Population Hoechst High Intensity Objects (%)” value [8] was 10% and the “Population Membrane Permeable-Phenotype (%)” value [8] was 5%. For the same compound, the “Population Mitochondria Different-Phenotype (%)” value [8] was 10%, the “Population Mitotic Cells (%)” value [8] was 85% and the “Population Normal (%)” value [8] was 89%. For the same compound, the “Population Pyknosed Nuclei (%)” value [8] was 13%, the “Population Tubulin-Different-Phenotype (%)” value [8] was 15% and the “Total Cell Count” value [8] was 109. For the same compound, the “Population Apoptotic (%)” value [9] was 64%, the “Population Fragmented Nuclei (%)” value [9] was 6% and the “Population Healthy Nuclei (%)” value [9] was 83%. The “Population Hoechst High Intensity Objects (%)” value [9] was 3%, the “Population Membrane Permeable-Phenotype (%)” value [9] was 1% and the “Population Mitochondria Different-Phenotype (%)” value [9] was 7%. The “Population Mitotic Cells (%)” value [9] was 35%, the “Population Normal (%)” value [9] was 96% and the “Population Pyknosed Nuclei (%)” value [9] was 9%. For the same compound, the “Population Tubulin-Different-Phenotype (%)” value [9] was 4%, the “Total Cell Count” value [9] was 116 and the “Population Apoptotic (%)” value [10] was 50%. The “Population Fragmented Nuclei (%)” value [10] was 9%, the “Population Healthy Nuclei (%)” value [10] was 84% and the “Population Hoechst High Intensity Objects (%)” value [10] was 2%. The “Population Membrane Permeable-Phenotype (%)” value [10] was 6%, the “Population Mitochondria Different-Phenotype (%)” value [10] was 25% and the “Population Mitotic Cells (%)” value [10] was 50%. For the same compound, the “Population Normal (%)” value [10] was 97%, the “Population Pyknosed Nuclei (%)” value [10] was 5% and the “Population Tubulin-Different-Phenotype (%)” value [10] was 34%. The “Total Cell Count” value [10] was 123, the “Population Apoptotic (%)” value [11] was 55% and the “Population Fragmented Nuclei (%)” value [11] was 9%. The “Population Healthy Nuclei (%)” value [11] was 72%, the “Population Hoechst High Intensity Objects (%)” value [11] was 3% and the “Population Membrane Permeable-Phenotype (%)” value [11] was 24%. For the same compound, the “Population Mitochondria Different-Phenotype (%)” value [11] was 24%, the “Population Mitotic Cells (%)” value [11] was 45% and the “Population Normal (%)” value [11] was 96%. The “Population Pyknosed Nuclei (%)” value [11] was 18%, the “Population Tubulin-Different-Phenotype (%)” value [11] was 55% and the “Total Cell Count” value [11] was 181. For the same compound, the “Population Apoptotic (%)” value [12] was 25%, the “Population Fragmented Nuclei (%)” value [12] was 7% and the “Population Healthy Nuclei (%)” value [12] was 82%. The “Population Membrane Permeable-Phenotype (%)” value [12] was 6%, the “Population Mitochondria Different-Phenotype (%)” value [12] was 10% and the “Population Mitotic Cells (%)” value [12] was 75%. The “Population Pyknosed Nuclei (%)” value [12] was 10%, the “Population Tubulin-Different-Phenotype (%)” value [12] was 13% and the “Total Cell Count” value [12] was 148.
